Target: T1, Endothelin-1 receptor (Homo sapiens, UniProt P25101)
T1 sequence (P25101 whole entry): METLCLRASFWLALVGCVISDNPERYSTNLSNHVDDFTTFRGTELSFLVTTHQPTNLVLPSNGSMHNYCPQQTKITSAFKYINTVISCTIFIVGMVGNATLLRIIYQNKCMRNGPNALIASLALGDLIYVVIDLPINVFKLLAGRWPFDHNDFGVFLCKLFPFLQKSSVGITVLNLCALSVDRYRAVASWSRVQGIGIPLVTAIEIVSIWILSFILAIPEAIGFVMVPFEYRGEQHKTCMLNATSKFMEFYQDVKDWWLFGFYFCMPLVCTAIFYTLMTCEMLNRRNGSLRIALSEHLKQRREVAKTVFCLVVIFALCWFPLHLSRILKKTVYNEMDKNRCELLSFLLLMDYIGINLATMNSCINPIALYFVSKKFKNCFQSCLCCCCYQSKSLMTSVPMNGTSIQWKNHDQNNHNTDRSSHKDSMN
Test: Binding affinity at human Endothelin A receptor
Procedure, shortened: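 Membranes from CHO cells expressing human ETA receptor were incubated with [125I]ET-1 and the test compound at various concentrations for 60 min at 37 °C. Buffer was Hank's solution with 20 mM HEPES and protease inhibitors. Bound ligand was collected on PEI-presoaked glass-fibre filters and washed with 50 mM Tris-HCl pH 7.4, then counted.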

Row | IC50 [nM] | SMILES
1 | 0.45 | COc1ccc(C2=C(C(=O)O)[C@@H](c3ccc4c(c3)OCO4)Oc3ccc(OC(C)C)cc32)cc1

Target: T2, Endothelin receptor type B (Homo sapiens, UniProt P24530)
T2 sequence (P24530 whole entry): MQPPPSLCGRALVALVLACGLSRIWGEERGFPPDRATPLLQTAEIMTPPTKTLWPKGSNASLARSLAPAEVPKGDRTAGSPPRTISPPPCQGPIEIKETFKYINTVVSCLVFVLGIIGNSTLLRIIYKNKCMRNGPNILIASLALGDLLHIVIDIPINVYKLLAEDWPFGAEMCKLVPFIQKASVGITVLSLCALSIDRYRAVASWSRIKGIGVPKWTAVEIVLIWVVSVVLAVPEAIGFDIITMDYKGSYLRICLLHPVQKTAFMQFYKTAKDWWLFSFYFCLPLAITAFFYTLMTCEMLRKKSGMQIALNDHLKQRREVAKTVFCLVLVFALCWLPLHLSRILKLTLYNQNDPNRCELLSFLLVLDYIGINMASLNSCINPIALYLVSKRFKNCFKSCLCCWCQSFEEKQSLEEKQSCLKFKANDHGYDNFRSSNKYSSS
Test: Binding affinity at human Endothelin B receptor
Procedure, shortened: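 Membranes from CHO cells expressing human ETB receptor were incubated with [125I]ET-3 (25 pM as added) and the test compound at various concentrations for 60 min at 37 °C. Buffer was HEPES (20 mM)-buffered Hank's solution with protease inhibitors. Samples were filtered on PEI-presoaked glass-fibre filters, washed with 50 mM Tris-HCl pH 7.4 and counted. Nonspecific binding was taken with 0.1 µM ET-3.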

Row | IC50 [nM] | SMILES
2 | 200 | COc1ccc(C2=C(C(=O)O)[C@@H](c3ccc4c(c3)OCO4)Oc3ccc(OC(C)C)cc32)cc1

Target: T3, Endothelin receptor type B (Sus scrofa, UniProt P35463)
T3 sequence (P35463 whole entry): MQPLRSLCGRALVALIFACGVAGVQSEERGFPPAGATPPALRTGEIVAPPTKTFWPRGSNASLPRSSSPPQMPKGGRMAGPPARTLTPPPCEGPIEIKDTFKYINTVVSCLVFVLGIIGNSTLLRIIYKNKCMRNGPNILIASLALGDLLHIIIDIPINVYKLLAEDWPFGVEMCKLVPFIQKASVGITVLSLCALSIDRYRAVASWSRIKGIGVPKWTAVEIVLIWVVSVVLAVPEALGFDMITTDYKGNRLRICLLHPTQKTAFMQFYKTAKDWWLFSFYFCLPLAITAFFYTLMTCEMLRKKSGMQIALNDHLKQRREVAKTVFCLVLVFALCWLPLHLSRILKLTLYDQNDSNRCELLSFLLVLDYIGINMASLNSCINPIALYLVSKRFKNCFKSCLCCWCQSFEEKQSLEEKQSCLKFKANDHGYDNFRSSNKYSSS
Test: Binding affinity to endothelin B receptor measured by inhibition of [125I]ET-3 binding recombinant pig ET-B receptor expressed in COS-7 cells
Assay type: cell-based
Procedure, shortened: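 COS cells transfected with porcine ETB cDNA, in Hank's solution with 20 mM HEPES and protease inhibitors. Stopped by filtration on GF/C filters presoaked in 1% polyethylenimine, washed with 50 mM Tris-HCl pH 7.4, then counted. Nonspecific binding taken with 0.1 μM ET-3.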

Row | SMILES | IC50 [nM]
3 | CCCCOC1=C(C(=O)O)C(c2ccc3c(c2)OCO3)Oc2ccccc21 (stereo unspecified) | 4900
4 | CC(C)Oc1ccc2c(c1)C=C(C(=O)O)[C@@H](c1ccc3c(c1)OCO3)O2 | 52000
5 | CCCCOC1=C(C(=O)O)C(c2ccc3c(c2)OCO3)Oc2ccc(OCC)cc21 (stereo unspecified) | 1600
6 | CC(C)Oc1ccc2c(c1)C=C(C(=O)O)C(c1ccc3c(c1)OCO3)O2 (stereo unspecified) | 52000

Stronger by IC50, values ahead:

Row | IC50 [nM] | SMILES
7 | 540 | COc1ccc(C2=C(C(=O)O)C(c3ccc4c(c3)OCO4)Oc3ccc(OC)cc32)cc1 (stereo unspecified)
8 | 470 | CCCCOC1=C(C(=O)O)C(c2ccc3c(c2)OCO3)Oc2ccc(OCCCC)cc21 (stereo unspecified)
9 | 220 | CCCOc1ccc2c(c1)C(c1ccc(OC)cc1)=C(C(=O)O)C(c1ccc3c(c1)OCO3)O2 (stereo unspecified)
10 | 190 | COc1ccc(C2=C(C(=O)O)C(c3ccc4c(c3)OCO4)Oc3ccc(C(C)C)cc32)cc1 (stereo unspecified)
11 | 170 | COc1ccc(C2=C(C(=O)O)C(c3ccc4c(c3)OCO4)Oc3ccc(OC(C)CO)cc32)cc1 (stereo unspecified)
12 | 120 | COc1ccc(C2=C(C(=O)O)[C@@H](c3ccc4c(c3)OCO4)Oc3ccc(OC(C)C)cc32)cc1

Target: T4, Endothelin-1 receptor (Rattus norvegicus, UniProt P26684)
T4 sequence (P26684 whole entry): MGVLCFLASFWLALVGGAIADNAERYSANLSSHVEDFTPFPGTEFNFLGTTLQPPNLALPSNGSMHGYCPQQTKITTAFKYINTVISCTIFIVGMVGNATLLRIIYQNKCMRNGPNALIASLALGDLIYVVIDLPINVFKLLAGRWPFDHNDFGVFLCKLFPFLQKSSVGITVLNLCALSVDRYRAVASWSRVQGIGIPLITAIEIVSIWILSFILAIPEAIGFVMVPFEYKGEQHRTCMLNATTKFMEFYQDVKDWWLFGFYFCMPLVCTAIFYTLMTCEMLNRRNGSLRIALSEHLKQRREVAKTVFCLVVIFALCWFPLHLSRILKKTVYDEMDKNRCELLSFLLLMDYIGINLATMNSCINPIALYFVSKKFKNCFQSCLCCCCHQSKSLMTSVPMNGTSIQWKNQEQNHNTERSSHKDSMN
Test: Binding affinity for endothelin A receptor by inhibition of [125I]ET1 binding in rat aorta smooth muscle cells
Assay type: tissue-based

Row | SMILES | IC50 [nM]
13 | CCCCOC1=C(C(=O)O)C(c2ccc3c(c2)OCO3)Oc2ccccc21 (stereo unspecified) | 66
14 | CC(C)Oc1ccc2c(c1)C=C(C(=O)O)[C@@H](c1ccc3c(c1)OCO3)O2 | 240
15 | CCCCOC1=C(C(=O)O)C(c2ccc3c(c2)OCO3)Oc2ccc(OCC)cc21 (stereo unspecified) | 4.2
16 | CC(C)Oc1ccc2c(c1)C=C(C(=O)O)C(c1ccc3c(c1)OCO3)O2 (stereo unspecified) | 330

Continued, values first:

Row | IC50 [nM] | SMILES
17 | 74 | COc1ccc(C2=C(C(=O)O)C(c3ccc4c(c3)OCO4)Oc3ccc(OC)cc32)cc1 (stereo unspecified)
18 | 3 | CCCCOC1=C(C(=O)O)C(c2ccc3c(c2)OCO3)Oc2ccc(OCCCC)cc21 (stereo unspecified)
19 | 4.4 | CCCOc1ccc2c(c1)C(c1ccc(OC)cc1)=C(C(=O)O)C(c1ccc3c(c1)OCO3)O2 (stereo unspecified)
20 | 110 | COc1ccc(C2=C(C(=O)O)C(c3ccc4c(c3)OCO4)Oc3ccc(C(C)C)cc32)cc1 (stereo unspecified)
21 | 2.8 | COc1ccc(C2=C(C(=O)O)C(c3ccc4c(c3)OCO4)Oc3ccc(OC(C)CO)cc32)cc1 (stereo unspecified)
22 | 0.19 | COc1ccc(C2=C(C(=O)O)[C@@H](c3ccc4c(c3)OCO4)Oc3ccc(OC(C)C)cc32)cc1

Test system: not listed separately
Test: Ratio of inhibitory concentrations at ET-B receptor relative to that of ET-A receptor

Row | SMILES | Ratio
23 | CCCCOC1=C(C(=O)O)C(c2ccc3c(c2)OCO3)Oc2ccccc21 (stereo unspecified) | 74
24 | CC(C)Oc1ccc2c(c1)C=C(C(=O)O)[C@@H](c1ccc3c(c1)OCO3)O2 | 220
25 | CCCCOC1=C(C(=O)O)C(c2ccc3c(c2)OCO3)Oc2ccc(OCC)cc21 (stereo unspecified) | 380
26 | CC(C)Oc1ccc2c(c1)C=C(C(=O)O)C(c1ccc3c(c1)OCO3)O2 (stereo unspecified) | 160

The next lines start with the values.

Row | Ratio | SMILES
27 | 7.3 | COc1ccc(C2=C(C(=O)O)C(c3ccc4c(c3)OCO4)Oc3ccc(OC)cc32)cc1 (stereo unspecified)
28 | 160 | CCCCOC1=C(C(=O)O)C(c2ccc3c(c2)OCO3)Oc2ccc(OCCCC)cc21 (stereo unspecified)
29 | 50 | CCCOc1ccc2c(c1)C(c1ccc(OC)cc1)=C(C(=O)O)C(c1ccc3c(c1)OCO3)O2 (stereo unspecified)
30 | 1.7 | COc1ccc(C2=C(C(=O)O)C(c3ccc4c(c3)OCO4)Oc3ccc(C(C)C)cc32)cc1 (stereo unspecified)
31 | 61 | COc1ccc(C2=C(C(=O)O)C(c3ccc4c(c3)OCO4)Oc3ccc(OC(C)CO)cc32)cc1 (stereo unspecified)
